Measurements: ChEMBL document CHEMBL1127424, “7-azetidinylquinolones as antibacterial agents. 2. Synthesis and biological activity of 7-(2,3-disubstituted-1-azetidinyl)-4-oxoquinoline- and -1,8-naphthyridine-3-carboxylic acids. Properties and structure-activity relationships of quinolones with an azetidine moiety” (J Med Chem, 1994)
In brackets after ≈: the same amount, converted by molar mass.

Columns and labels:
Proteus vulgaris = assay: In vitro minimum inhibitory concentration for Proteus vulgaris ATCC 8427; type: functional
Outline: (§1)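 Serial 2-fold agar dilution in Mueller Hinton medium, run alongside a reference quinolone. Inoculum adjusted to 10⁸ cfu/mL; compound range 0.007–16 μg/mL.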

Bacillus cereus = assay: In vitro minimum inhibitory concentration for Bacillus cereus ATCC 11778; type: functional; outline: as §1
Mus musculus [1] = assay: Evaluation of efficacy on systemic infections Pseudomonas aeruginosa HS-116, after oral administration in mice; type: functional
Outline: (§2)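 Single oral dose given immediately after infection, one of four doses per group, chosen from in vitro activity. Survival scored after one week. ED50 (total mg/kg protecting 50%) interpolated from survival rates.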

Staphylococcus aureus = assay: In vitro minimum inhibitory concentration for Staphylococcus aureus ATCC 25178; type: functional; outline: as §1
Mus musculus [2] = assay: Evaluation of efficacy on systemic infections Staphylococcus aureus HS-93, after oral administration in mice; type: functional; outline: as §2
Bacillus subtilis = assay: In vitro minimum inhibitory concentration for Bacillus subtilis ATCC 6633; type: functional; outline: as §1
Enterococcus faecalis = assay: In vitro minimum inhibitory concentration for Streptococcus faecalis ATCC 10541; type: functional; outline: as §1
[3] = Solubility (buffer pH 7.4); type: physicochemical; details: read-out: S
Outline: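 Excess solid shaken in 0.05 M phosphate buffer pH 7.4 for 24 h at 25 °C. Suspension filtered through 0.22 μm, discarding the first portion. Filtrate diluted in 0.1 N HCl or 0.1 N NaOH and read by UV at the compound's absorbance maximum.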

[4] = system: Staphylococcus epidermidis; assay: In vitro minimum inhibitory concentration for Staphylococcus epidermidis ATCC 155-1; type: functional; outline: as §1
Mus musculus [5] = assay: Evaluation of efficacy on systemic infections Escherichia coli HM-42, after oral administration in mice; type: functional; outline: as §2
Klebsiella pneumoniae = assay: In vitro minimum inhibitory concentration to inhibit Klebsiella pneumoniae ATCC 10031; type: functional; outline: as §1
Pseudomonas aeruginosa = assay: In vitro minimum inhibitory concentration for Pseudomonas aeruginosa ATCC 10145; type: functional; outline: as §1
[6] = AUC (0-4 hr) ug/ml/h; type: ADME, cell-free; set-up: time < 4 hr; concentration or dose not given beside the values; details: plasma
Outline: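 Mice dosed once orally at 50 mg/kg; blood taken from groups of six mice at 0.5, 1, 2 and 4 h. Serum drug assayed by disk agar diffusion bioassay (Bacillus subtilis ATCC 6633 on Seed Agar, 37 °C, 18 h), giving total activity.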

Morganella morganii = assay: In vitro minimum inhibitory concentration for Morganella morganii ATCC 8019; type: functional; outline: as §1
Escherichia coli = assay: In vitro minimum inhibitory concentration for Escherichia coli ATCC 10799; type: functional; outline: as §1
Enterobacter cloacae = assay: In vitro minimum inhibitory concentration for Enterobacter cloacae ATCC 23355; type: functional
[7] = HPLC capacity factor (k'); type: ADME
Outline: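 Ion-pair reversed-phase HPLC on ODS-2 (10 μm) at 45 °C. Mobile phase: 10 mM sodium heptanesulfonate plus 50 mM KH2PO4 (pH 3.5)–methanol 45:55, 1 mL/min. Samples at 100 μg/mL in DMF, injected in duplicate, UV 280 nm. k' = (tR − t0)/t0.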

[8] = Dissociation constant (pKa); type: physicochemical; details: read-out: pKa2
Outline: (§3)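 Spectrophotometric titration at 20 ± 1 °C, 0.1 M ionic strength, pH varied with H2SO4 or NaOH made up in the compound stock. Absorbance followed at compound-specific wavelengths chosen from 200–400 nm scans. pKa1 and pKa2 taken as the inflection points of the two-step absorbance vs pH curve.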

[9] = Measured ionization constant (pKa); type: physicochemical; details: read-out: pKa1; outline: as §3

MIC (Proteus vulgaris) [µg/mL]	MIC (Bacillus cereus) [µg/mL]	MIC (Staphylococcus aureus) [µg/mL]	MIC (Bacillus subtilis) [µg/mL]	MIC (Enterococcus faecalis) [µg/mL]	solubility [3] [µg/mL]	MIC [4] [µg/mL]	MIC (Klebsiella pneumoniae) [µg/mL]	MIC (Pseudomonas aeruginosa) [µg/mL]	AUC [6] [ng·h/mL]	MIC (Morganella morganii) [µg/mL]	MIC (Escherichia coli) [µg/mL]	MIC (Enterobacter cloacae) [µg/mL]	Log k' [7]	pKa [8]	pKa [9]	Structure (SMILES)	ED50 (Mus musculus [1]) [mg/kg]	ED50 (Mus musculus [2]) [mg/kg]	ED50 (Mus musculus [5]) [mg/kg]
0.06 (≈ 0.181 µM)	0.06 (≈ 0.181 µM)	0.12 (≈ 0.362 µM)	0.03 (≈ 0.0905 µM)	0.5 (≈ 1.51 µM)	6.1 (≈ 18.4 µM)	0.06 (≈ 0.181 µM)	0.03 (≈ 0.0905 µM)	0.5 (≈ 1.51 µM)	3700	0.03 (≈ 0.0905 µM)	0.06 (≈ 0.181 µM)	0.03 (≈ 0.0905 µM)	0.0457	–	–	C[C@H]1[C@@H](N)CN1c1cc2c(cc1F)c(=O)c(C(=O)O)cn2C1CC1	277	36.7	20
1 (≈ 2.9 µM)	1 (≈ 2.9 µM)	0.25 (≈ 0.724 µM)	0.06 (≈ 0.174 µM)	1 (≈ 2.9 µM)	–	0.25 (≈ 0.724 µM)	0.06 (≈ 0.174 µM)	2 (≈ 5.79 µM)	0	1 (≈ 2.9 µM)	0.12 (≈ 0.347 µM)	0.12 (≈ 0.347 µM)	-0.0607	–	–	C[C@@H]1[C@@H](CN)CN1c1cc2c(cc1F)c(=O)c(C(=O)O)cn2C1CC1	355	95	60.5
1 (≈ 2.47 µM)	0.25 (≈ 0.618 µM)	0.12 (≈ 0.297 µM)	0.06 (≈ 0.148 µM)	1 (≈ 2.47 µM)	10.4 (≈ 25.7 µM)	0.25 (≈ 0.618 µM)	0.06 (≈ 0.148 µM)	1 (≈ 2.47 µM)	25800	0.25 (≈ 0.618 µM)	0.25 (≈ 0.618 µM)	0.12 (≈ 0.297 µM)	0.1417	–	–	C[C@H]1[C@H](N)CN1c1nc2c(cc1F)c(=O)c(C(=O)O)cn2-c1ccc(F)cc1F	140	8.9	3.3
0.25 (≈ 0.649 µM)	0.25 (≈ 0.649 µM)	0.25 (≈ 0.649 µM)	0.06 (≈ 0.156 µM)	0.5 (≈ 1.3 µM)	–	0.25 (≈ 0.649 µM)	0.015 (≈ 0.0389 µM)	1 (≈ 2.59 µM)	16900	0.06 (≈ 0.156 µM)	0.12 (≈ 0.311 µM)	0.06 (≈ 0.156 µM)	0.0755	–	–	C[C@H]1[C@H](N)CN1c1cc2c(cc1F)c(=O)c(C(=O)O)cn2-c1ccc(F)cc1	109	7.5	2.9
–	–	–	–	–	–	–	–	–	–	–	–	–	0.482	7.81	6.44	CN(C)C1CN(c2cc3c(cc2F)c(=O)c(C(=O)O)cn3C2CC2)C1	–	–	–
–	–	–	–	–	–	–	–	–	–	–	–	–	0.0215	8.56	6.54	CNC1CN(c2cc3c(cc2F)c(=O)c(C(=O)O)cn3C2CC2)C1	–	–	–
0.5 (≈ 1.24 µM)	0.25 (≈ 0.62 µM)	0.25 (≈ 0.62 µM)	0.12 (≈ 0.298 µM)	2 (≈ 4.96 µM)	11.2 (≈ 27.8 µM)	0.12 (≈ 0.298 µM)	0.12 (≈ 0.298 µM)	2 (≈ 4.96 µM)	31400	0.25 (≈ 0.62 µM)	0.12 (≈ 0.298 µM)	0.12 (≈ 0.298 µM)	0.1875	–	–	C[C@H]1[C@H](N)CN1c1c(F)cc2c(=O)c(C(=O)O)cn(-c3ccc(F)cc3)c2c1F	54.6	5.7	2.5
0.06 (≈ 0.181 µM)	0.06 (≈ 0.181 µM)	0.12 (≈ 0.362 µM)	0.03 (≈ 0.0905 µM)	0.25 (≈ 0.754 µM)	9.9 (≈ 29.9 µM)	0.12 (≈ 0.362 µM)	0.03 (≈ 0.0905 µM)	0.25 (≈ 0.754 µM)	9200	0.03 (≈ 0.0905 µM)	0.03 (≈ 0.0905 µM)	0.03 (≈ 0.0905 µM)	-0.0132	–	6.46	C[C@H]1[C@H](N)CN1c1cc2c(cc1F)c(=O)c(C(=O)O)cn2C1CC1	108	22.3	3.5
–	–	–	–	–	–	–	–	–	–	–	–	–	0.5153	7.9	6.47	CN(C)C1(C)CN(c2cc3c(cc2F)c(=O)c(C(=O)O)cn3C2CC2)C1	–	–	–
